According to ChEMBL document CHEMBL2390937, “Evaluation of selective inhibitors of 11β-HSD1 for the treatment of hypertension” (Bioorg Med Chem Lett, 2013):
The source made the active and inactive calls. The calls are words filed in the database; no cut-off is given here.

Columns and labels:
Rattus norvegicus [1] = experiment: Antihypertensive activity in spontaneously hypertensive rat model assessed as reduction in heart rate at 10 mg/kg for 7 days; assay type: functional, organism-based; parameters: dose 10 mg/kg
Procedure, shortened: (§1)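 Spontaneously hypertensive rats implanted with telemetry abdominal aorta catheters and dosed daily at 10 mg/kg over 7 days. Heart rate and systolic and diastolic BP were recorded, with change from baseline compared against vehicle-treated animals.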

[2] = Ratio of drug level in brain to plasma of spontaneously hypertensive rat at 10 mg/kg; assay type: ADME, organism-based; parameters: dose 10 mg/kg; details: read-out: BPR
Procedure, shortened: (§2)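 Rats received 10 mg/kg and were sacrificed at peak (about 4 h) or trough (about 24 h) post dose. Total and free drug were measured in plasma, isolated brain and CSF, and the brain/plasma ratio was derived from these.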

[3] = Drug level in spontaneously hypertensive rat CSF at 10 mg/kg measured after 24 hrs; assay type: ADME, organism-based, Cerebrospinal fluid; parameters: dose 10 mg/kg; details: read-out: Drug uptake; procedure, shortened: as §2
[4] = Total drug level in spontaneously hypertensive rat brain at 10 mg/kg measured after 24 hrs; assay type: ADME, organism-based; parameters: dose 10 mg/kg; details: read-out: Drug uptake; procedure, shortened: as §2
Brain [5] = experiment: Free drug level in spontaneously hypertensive rat brain at 10 mg/kg measured after 24 hrs; assay type: ADME, organism-based; parameters: dose 10 mg/kg; details: in vivo; procedure, shortened: as §2
[6] = Drug level in spontaneously hypertensive rat CSF at 10 mg/kg measured after 4 hrs; assay type: ADME, organism-based, Cerebrospinal fluid; parameters: dose 10 mg/kg; details: read-out: Drug uptake; procedure, shortened: as §2
Plasma [7] = experiment: Free plasma concentration in spontaneously hypertensive rat at 10 mg/kg measured after 24 hrs; assay type: ADME, organism-based; parameters: dose 10 mg/kg; details: in vivo; procedure, shortened: as §2
[8] = Total drug level in spontaneously hypertensive rat brain at 10 mg/kg measured after 4 hrs; assay type: ADME, organism-based; parameters: dose 10 mg/kg; details: read-out: Drug uptake; procedure, shortened: as §2
Brain [9] = experiment: Free drug level in spontaneously hypertensive rat brain at 10 mg/kg measured after 4 hrs; assay type: ADME, organism-based; parameters: dose 10 mg/kg; details: in vivo; procedure, shortened: as §2
Plasma [10] = experiment: Free plasma concentration in spontaneously hypertensive rat at 10 mg/kg measured after 4 hrs; assay type: ADME, organism-based; parameters: dose 10 mg/kg; details: in vivo; procedure, shortened: as §2
[11] = Plasma concentration in spontaneously hypertensive rat model at 10 mg/kg measured after 24 hrs; assay type: ADME, organism-based; parameters: dose 10 mg/kg; procedure, shortened: as §2
[12] = Plasma concentration in spontaneously hypertensive rat model at 10 mg/kg measured after 4 hrs; assay type: ADME, organism-based; parameters: dose 10 mg/kg; procedure, shortened: as §2
Rattus norvegicus [13] = experiment: Antihypertensive activity in spontaneously hypertensive rat model assessed as reduction in diastolic BP at 10 mg/kg for 7 days; assay type: functional, organism-based; parameters: dose 10 mg/kg; procedure, shortened: as §1
Rattus norvegicus [14] = experiment: Antihypertensive activity in spontaneously hypertensive rat model assessed as reduction in systolic BP at 10 mg/kg for 7 days; assay type: functional; procedure, shortened: as §1
[15] = target: 11-beta-HSD1 (Rattus norvegicus); experiment: Binding affinity to rat liver microsomal 11beta-HSD1 by radiometric competition assay
[16] = target: 11-beta-hydroxysteroid dehydrogenase 1 (Rattus norvegicus, UniProt P16232); experiment: Inhibition of rat 11beta-HSD1
Homo sapiens [17] = species: Homo sapiens; experiment: Antihypertensive activity in hypertensive patients assessed as placebo-corrected systolic BP at 6 mg/day
Homo sapiens [18] = species: Homo sapiens; experiment: Antihypertensive activity in hypertensive patients assessed as placebo-corrected diastolic BP at 6 mg/day
Homo sapiens [19] = species: Homo sapiens; experiment: Antihypertensive activity in hypertensive patients assessed as placebo-corrected systolic BP at 7 mg/day
Homo sapiens [20] = species: Homo sapiens; experiment: Antihypertensive activity in hypertensive patients assessed as placebo-corrected diastolic BP at 7 mg/day
Mus musculus [21] = experiment: Antihypertensive activity in telemeterized wild type mouse assessed as reduction in systolic BP at 30 mg/kg/day for 11 days; assay type: functional
Procedure, shortened: (§3)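 Telemeterized 11β-HSD1 knockout mice and wild-type controls (not littermates) were dosed at 30 mg/kg/day. Systolic BP change was compared with vehicle-treated mice of each genotype, and plasma exposure was also measured.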

Mus musculus [22] = experiment: Antihypertensive activity in telemeterized 11beta-HSD1 KO mouse assessed as reduction in systolic BP at 30 mg/kg/day for 11 days; assay type: functional; procedure, shortened: as §3
[23] = target: 11-beta-HSD2 (Homo sapiens); experiment: Inhibition of human microsomal 11beta-HSD2 assessed as inhibition of […] by cell-based assay

Sequence of 11-beta-hydroxysteroid dehydrogenase 1 (P16232 whole entry): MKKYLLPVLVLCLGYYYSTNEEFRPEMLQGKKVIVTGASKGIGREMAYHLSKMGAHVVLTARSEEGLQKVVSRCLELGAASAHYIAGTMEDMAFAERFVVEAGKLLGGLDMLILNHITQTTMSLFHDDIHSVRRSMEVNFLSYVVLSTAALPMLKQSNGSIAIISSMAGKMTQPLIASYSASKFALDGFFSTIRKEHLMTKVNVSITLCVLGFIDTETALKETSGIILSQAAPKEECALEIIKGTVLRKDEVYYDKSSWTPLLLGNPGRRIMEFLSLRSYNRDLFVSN

Structure (SMILES) | Kp [2] | concentration at 24 h [3] [µM] | concentration at 24 h [4] [µM] | Drug uptake(free) (Brain [5]) [µM] | concentration at 4 h [6] [µM] | Cp(f) (Plasma [7]) [µM] | concentration at 4 h [8] [µM] | Drug uptake(free) (Brain [9]) [µM] | Cp(f) (Plasma [10]) [µM] | concentration at 24 h [11] [µM] | concentration at 4 h [12] [µM] | IC50 [16] [nM] | Ki [16] [nM] | Activity (Rattus norvegicus [1]) | Activity (Rattus norvegicus [13]) | Activity (Rattus norvegicus [14]) [mmHg] | further results
[3H]c1cc(-c2nnc(C34CCC(c5noc(C(C)(F)F)n5)(CC3)CC4)n2C)c(C(F)(F)F)cc1[3H] | – | – | – | – | – | – | – | – | – | – | – | – | – | – | – | – | Kd [15]: 11 nM
F[C@H]1C[C@](c2ccc(Cl)cc2)(c2nnc(C3CC3)n2C2CC2)C1 | – | – | – | – | – | – | – | – | – | – | – | – | – | – | – | – | Activity (Homo sapiens [17]): -7.9 mmHg; Activity (Homo sapiens [18]): -5.4 mmHg
CCS(=O)(=O)CCCC12CCC(c3nnc(-c4ccccc4C(F)(F)F)n3C)(CC1)CC2 [MK-0736] | – | – | – | – | – | – | – | – | – | – | – | – | – | – | – | – | Activity (Homo sapiens [19]): -7.7 mmHg; Activity (Homo sapiens [20]): -4.4 mmHg

Now from value to compound, other results behind:

Kp [2] | concentration at 24 h [3] [µM] | concentration at 24 h [4] [µM] | Drug uptake(free) (Brain [5]) [µM] | concentration at 4 h [6] [µM] | Cp(f) (Plasma [7]) [µM] | concentration at 4 h [8] [µM] | Drug uptake(free) (Brain [9]) [µM] | Cp(f) (Plasma [10]) [µM] | concentration at 24 h [11] [µM] | concentration at 4 h [12] [µM] | IC50 [16] [nM] | Ki [16] [nM] | Structure (SMILES) | Activity (Rattus norvegicus [1]) | Activity (Rattus norvegicus [13]) | Activity (Rattus norvegicus [14]) [mmHg] | further results
> 1 | 0.2 | 39.1 | 0.06 | 0.2 | 0.05 | 44.4 | 0.08 | 0.07 | 12.1 | 13.9 | – | – | Cn1c(-c2ccccc2C(F)(F)F)nnc1C12CCC(c3nc(-c4ccc(F)cc4)no3)(CC1)CC2 | Active | Active | >15 | –
< 1 | 0.7 | 0.8 | 0.2 | 2.1 | 2.1 | 3.1 | 1.3 | 8 | 10.2 | 27.7 | 9.1 | 13.1 | CCS(=O)(=O)CC12CCC(c3nnc(-c4ccccc4C(F)(F)F)n3C)(CC1)CC2 | Active | Active | 3 | –
< 1 | 0.7 | 0.7 | 0.2 | 5.1 | 1.9 | 5 | 0.5 | 9.5 | 6 | 24.2 | 6 | 3.9 | CCS(=O)(=O)CCC12CCC(c3nnc(-c4ccccc4C(F)(F)F)n3C)(CC1)CC2 | Active | Active | 3 | –
> 1 | 3.4 | 55.4 | 2.4 | 4.4 | 2.4 | 60.5 | 3 | 2.5 | 25.4 | 25 | 4.5 | 7 | Cn1c(-c2ccccc2C(F)(F)F)nnc1C12CCC(c3noc(C(C)(F)F)n3)(CC1)CC2 | Active | Active | >15 | Activity (Mus musculus [21]): -8 mmHg; Activity (Mus musculus [22]): -5.8 mmHg; Bmax ([15]; tested as the 3H-labelled form): 55500 fmol/mg; IC50 [23]: 3100 nM
